Source: publication PMC8056739 (British Journal of Clinical Pharmacology, 2020)
Several values for one entry are separate records, joined by “and”; a condition that tells them apart may be missing. Identical values can stand only once.

Assays:
[1] = Prior population PK model of peficitinib in healthy volunteers; format: in vivo; details: human, plasma, oral, 150 mg
How it was run: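 Healthy-volunteer plasma levels from five clinical pharmacology studies, excluding renal/hepatic-impairment subjects. Validated LC–MS/MS (LLOQ 0.25 ng/mL), BLQ values unused. NONMEM, FOCE with interaction. 2-compartment model, five absorption schemes compared, exponential IIV, proportional residual. Covariates tested on CL: age, weight, MDRD eGFR, liver enzymes, bilirubin. Selection stepwise (forward .01, backward .001). Assessed by goodness-of-fit plots and visual predictive check.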

[2] = Population PK model of peficitinib in RA patients; format: in vivo, human
How it was run: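 RA patients' plasma levels measured by validated LC–MS/MS (LLOQ 0.25 ng/mL) from trough and post-dose samples. BLQ values, samples >48 h after dosing (or <19 h in RAJ1), and outliers (>mean+3×SD of log trough per arm) were excluded. NONMEM, FOCE with interaction, healthy-volunteer model as prior (NWPRI penalty). 2-compartment model, exponential IIV, proportional residual. Stepwise covariate selection, power function centred on mean. 1000 bootstrap runs.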

[3] = cited from earlier work
[4] = RA patient model, 1000 bootstrap runs
[5] = RA patient model, √(exp(ω^2)-1) × 100

## NC(=O)c1cnc2[nH]ccc2c1N[C@@H]1[C@@H]2CC3C[C@H]1C[C@@](O)(C3)C2 [peficitinib]
[1]
  clearance: 1390 mL/min
[2]; RA patient model
  ALAG, absorption lag time (estimate): 0.132 h
  D, duration of zero-order absorption (estimate): 1.37 h
  Ka, first-order absorption rate constant (estimate): 5.83 L/h
  Vc, apparent distribution volume of the central compartment (estimate): 280 L
  Vp, apparent distribution volume of the peripheral compartment (estimate): 122 L
[2]; RA patient model, population estimate, oral
  CL, apparent total systemic clearance (estimate): 91.7 L/h
[2]; [4]
  ALAG, bootstrap median: 0.132 h
  D, bootstrap median: 1.36 h
  Ka, bootstrap median: 5.82 L/h
  Q, bootstrap median: 10.2 L/h
  Vc, bootstrap median: 279 L
  Vp, bootstrap median: 122 L
[2]; RA patient model, eGFR centred at 91.5 mL/min/1.73m^2
  Covariate eGFR on CL (exponent of power function, estimate): 0.213
[2]; RA patient model, lymphocyte count centred at 1550 10^6/L
  Covariate LYM (lymphocyte count) on CL (exponent of power function, estimate): −0.104
[2]; [5]
  Interindividual variability of CL: 25.7%
  Interindividual variability of Vc: 39.2%
[2]; human, plasma, oral
  clearance: 1530 mL/min
[2]; patients with observed maximum eGFR of 188 mL/min/1.73m^2
  Model predicted mean change in CL from population mean CL: 16.7%
[2]; patients with observed maximum lymphocyte count of 4600 10^6/L
  Model predicted mean change in CL from population mean CL: −10.7%
[2]; patients with observed minimum eGFR of 36.4 mL/min/1.73m^2
  Model predicted mean change in CL from population mean CL: −17.8%
[2]; patients with observed minimum lymphocyte count of 500 10^6/L
  Model predicted mean change in CL from population mean CL: 12.3%
[3]
  Exposure in healthy Japanese compared with Caucasian: greater
  Mean exposure in subjects with moderate hepatic impairment: increases
[3]; healthy subjects, single dose 450 mg
  Mean AUCinf: 4660 ng·h/mL
[3]; healthy subjects, single dose up to 450 mg
  Tolerability: tolerability was shown
[3]; healthy volunteers, single doses 3–300 mg
  Dose proportionality of exposure: dose‐proportional exposure
[3]; healthy volunteers
  Increase of AUCinf by food intake: 27% and 36% and 27–36%
  Mean terminal half-life (t1/2): 2.8 to 12.9 h
  Time to maximum observed concentration (Tmax): 1.0 to 1.8 h
  Urinary excretion of peficitinib, share of the oral dose: 9–15%
[3]; single, oral 150 mg dose
  Exposure in subjects with versus without renal impairment: comparable
